# Measurements published in publication PMC11362829 (RSC Advances, 2024).
# pIC50: −log10 of the molar value.
# What was measured:
# [1] = target: T1, recombinant E. coli DXR enzyme (EcDXR) (Escherichia coli, UniProt P45568); experiment: DXR enzyme inhibition assay; assay type: biochemical; settings: for inhibition at 50 µM: read-out: % Inhibition at 50 μM, EcDXR, 50 μM; for inhibition at 100 µM: read-out: % Inhibition at 100 μM, in vitro EcDXR inhibition, 100 μM
# T1 sequence (P45568 1-398): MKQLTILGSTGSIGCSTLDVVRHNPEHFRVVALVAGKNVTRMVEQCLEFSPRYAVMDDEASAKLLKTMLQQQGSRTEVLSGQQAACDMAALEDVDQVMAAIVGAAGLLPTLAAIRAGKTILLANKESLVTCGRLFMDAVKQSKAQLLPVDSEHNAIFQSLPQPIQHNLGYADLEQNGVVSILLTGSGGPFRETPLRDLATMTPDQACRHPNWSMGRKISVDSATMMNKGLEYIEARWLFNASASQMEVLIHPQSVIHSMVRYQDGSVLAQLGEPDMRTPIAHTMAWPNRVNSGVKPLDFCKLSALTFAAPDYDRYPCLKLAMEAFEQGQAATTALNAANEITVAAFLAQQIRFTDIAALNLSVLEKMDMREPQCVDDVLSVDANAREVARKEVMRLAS
# Outline: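 Recombinant E. coli DXR, assayed with a commercial kit following the vendor protocol. Test compound from a DMSO stock; final DMSO ~0.2% v/v or lower. Enzyme and compound pre-incubated with shaking for 10 minutes, then DXP added to start the reaction. NADPH consumption read kinetically at 340 nm. Inhibition taken at a single level or across five levels for IC50. IC50 from one representative experiment run in duplicate.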
# [2] = tested on: M. tuberculosis H37Rv mc^2 6206; experiment: Screening against M. tuberculosis and MIC by Alamar Blue assay; assay type: cell-based; settings: for MIC: Mycobacterium tuberculosis, H37RV, read-out: MIC against M. tuberculosis
# [3] = Dilution of DMSO stock with the aqueous assay buffer; assay type: physicochemical; settings: dilution for the 50 μM enzyme assay
# E. coli = experiment: Screening against ESKAPE pathogens: E. coli; assay type: cell-based
# Outline: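 E. coli grown in LB at 37 °C with shaking at 200 rpm to turbidity, then diluted to OD600 0.02. Test compound freshly dissolved in DMSO and added at one of two single levels. Growth judged visually after 24 h at 37 °C against DMSO-treated controls.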
structure (smiles),measurement,setting,value
"CC(NC(=O)c1cccc(O)c1O)P(=O)(O)O (stereo not drawn) [Compound 21c, (1-(2,3-Dihydroxybenzamido)ethyl)phosphonic acid]",inhibition at 50 µM,[1],60.1%
"O=C(NC(c1cccc2ccccc12)P(=O)(O)O)c1ccccc1O (stereo not drawn) [Compound 20d, ((2-Hydroxybenzamido)(naphthalen-1-yl)methyl)phosphonic acid]",Effect on M. tuberculosis growth,[2]; 500 μM,inhibited M. tuberculosis growth
same,MIC,[2],> 250 µM
same,pIC50,[1],4.48
same,folds less potent than 22d,[1]; EcDXR IC50 compared to 22d,~8 fold
same,inhibition at 50 µM,[1],81.3%
"O=C(NC(c1ccc(Cl)c(Cl)c1)P(=O)(O)O)c1ccccc1O (stereo not drawn) [Compound 20e, ((3,4-Dichlorophenyl)(2-hydroxybenzamido)methyl)phosphonic acid]",Behaviour during dilution with the aqueous buffer,[3],precipitated during dilution
same,Effect on M. tuberculosis growth,[2]; 500 μM,inhibited M. tuberculosis growth
same,MIC,[2],> 250 µM
"O=C(O)c1ccc2ccccc2c1O [Compound F7, 1-Hydroxy-2-naphthoic acid]",inhibition at 100 µM,[1],100%
"O=Cc1cccc(O)c1O [Compound F9, 2,3-dihydroxy benzaldehyde]",inhibition at 100 µM,[1],86.5%
"O=C(NC(c1cccc2ccccc12)P(=O)(O)O)c1ccc2ccccc2c1O (stereo not drawn) [Compound 22d, ((1-Hydroxy-2-naphthamido)(naphthalen-1-yl)methyl)phosphonic acid]",Effect on M. tuberculosis growth,[2]; 500 μM,inhibited M. tuberculosis growth
same,MIC,[2],125 µM
same,Activity against E. coli,E. coli,inactive against E. coli
same,pIC50,[1],5.35
same,fold improvement in IC50 value compared to 22a,[1]; EcDXR IC50 compared to 22a,~4 fold
same,inhibition at 50 µM,[1],73.7%
"O=C(NCP(=O)(O)O)c1ccc2ccccc2c1O [Compound 22b, ((1-Hydroxy-2-naphthamido)methyl)phosphonic acid]",Effect on M. tuberculosis growth,[2]; 500 μM,inhibited M. tuberculosis growth
same,MIC,[2],> 250 µM
same,Activity against E. coli,E. coli,inactive against E. coli
same,pIC50,[1],6.54
same,inhibition at 50 µM,[1],76.3%
"O=C(NCCc1ccccc1)c1ccc2ccccc2c1O [Compound 25b, 1-Hydroxy-N-phenethyl-2-naphthamide]",inhibition at 50 µM,[1],4.69%
"O=C(NCCCc1ccccc1)c1ccc2ccccc2c1O [Compound 25c, 1-Hydroxy-N-(3-phenylpropyl)-2-naphthamide]",inhibition at 50 µM,[1],31.3%
"O=C(O)c1coc2ccccc2c1=O [Compound F10, Chromone-3-carboxylic acid]",inhibition at 100 µM,[1],100%
"O=C(O)c1cccc(O)c1O [Compound F2, 2,3-Dihydroxy benzoic acid]",inhibition at 100 µM,[1],93.3%
"O=C(O)c1ccccc1O [Compound F12, Salicylic acid]",inhibition at 100 µM,[1],87.4%
"O=C(NC(c1cccc2ccccc12)P(=O)(O)O)c1cccc(O)c1O (stereo not drawn) [Compound 21d, ((2,3-Dihydroxybenzamido)(naphthalen-1-yl)methyl)phosphonic acid]",inhibition at 50 µM,[1],78.5%
"O=C(NCP(=O)(O)O)c1cccc(O)c1O [Compound 21b, ((2,3-Dihydroxybenzamido)methyl)phosphonic acid]",inhibition at 50 µM,[1],68.4%
"O=C(NCc1ccccc1)c1ccc2ccccc2c1O [Compound 25a, N-Benzyl-1-hydroxy-2-naphthamide]",% Inhibition at 50 μM,"[1]; EcDXR, 50 μM",30.4%
same,inhibition at 50 µM,[1],30%
"O=C(NC(c1ccccc1)P(=O)(O)O)c1cccc(O)c1O (stereo not drawn) [Compound 21a, ((2,3-Dihydroxybenzamido)(phenyl)methyl)phosphonic acid]",Effect on M. tuberculosis growth,[2]; 200 μM,none of the tested compounds affected M. tuberculosis growth
same,inhibition at 50 µM,[1],66.5%
"O=C(NC(c1ccccc1)P(=O)(O)O)c1ccccc1O (stereo not drawn) [Compound 20a, ((2-Hydroxybenzamido)(phenyl)methyl)phosphonic acid]",Effect on M. tuberculosis growth,[2]; 200 μM,none of the tested compounds affected M. tuberculosis growth
same,pIC50,[1],4.48
same,fold less potency than its counterpart 22a,[1]; EcDXR IC50 compared to 22a,~2 fold
same,inhibition at 50 µM,[1],94.6%
"O=C(NCP(=O)(O)O)c1ccccc1O [Compound 20b, ((2-hydroxybenzamido)methyl)phosphonic acid]",Behaviour during dilution with the aqueous buffer,[3],precipitated during dilution
"O=CN(O)CCCP(=O)(O)O [FSM, Fosmidomycin, reference compound]",inhibition at 100 µM,[1],100%
"CC(NC(=O)c1ccccc1O)P(=O)(O)O (stereo not drawn) [Compound 20c, (1-(2-Hydroxybenzamido)ethyl)phosphonic acid]",Behaviour during dilution with the aqueous buffer,[3],precipitated during dilution
"O=C(NC(c1ccccc1)P(=O)(O)O)c1ccc2ccccc2c1O (stereo not drawn) [Compound 22a, ((1-Hydroxy-2-naphthamido)(phenyl)methyl)phosphonic acid]",Effect on M. tuberculosis growth,[2]; 200 μM,none of the tested compounds affected M. tuberculosis growth
same,pIC50,[1],4.77
same,folds lower potency than 22b,[1]; EcDXR IC50 compared to 22b,~57 fold
same,inhibition at 50 µM,[1],70.9%
"CC(NC(=O)c1ccc2ccccc2c1O)P(=O)(O)O (stereo not drawn) [Compound 22c, (1-(1-Hydroxy-2-naphthamido)ethyl)phosphonic acid]",inhibition at 50 µM,[1],84.2%
"O=C(NC(c1ccccc1)P(=O)(O)O)c1coc2ccccc2c1=O (stereo not drawn) [Compound 23a, ((4-Oxo-4H-chromene-3-carboxamido)(phenyl)methyl)phosphonic acid]",Effect on M. tuberculosis growth,[2]; 200 μM,none of the tested compounds affected M. tuberculosis growth
same,pIC50,[1],5.22
same,inhibition at 50 µM,[1],79.8%
